Source: PubChem
An excerpt weighted towards active compounds, which were near 2.5% of everything screened.
MC4R ag barr: activates human MC4R beta-arrestin recruitment | U2OS MC4R beta-arrestin complementation, luminescence; percent of melanotan II response, DMSO zero | activation, % at 8.9 µM | hit rate 0.98% among 360,000;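 active means activation above a per-plate cutoff, the mean activation of sample wells on that plate plus 3 SD, cut at about 8% in these data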
Target sequence (P32245 whole entry, looked up): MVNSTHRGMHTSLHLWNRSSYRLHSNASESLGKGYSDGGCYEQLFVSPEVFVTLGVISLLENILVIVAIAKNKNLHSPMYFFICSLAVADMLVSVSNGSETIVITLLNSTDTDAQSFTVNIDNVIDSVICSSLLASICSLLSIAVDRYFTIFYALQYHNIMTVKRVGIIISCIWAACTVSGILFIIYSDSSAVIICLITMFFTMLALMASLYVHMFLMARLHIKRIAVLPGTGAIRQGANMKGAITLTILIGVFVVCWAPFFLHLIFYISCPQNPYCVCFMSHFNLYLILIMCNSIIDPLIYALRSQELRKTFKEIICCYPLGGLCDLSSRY
NTR1 agonist: NTR1 (human) agonism; P30989; NTR1-U2OS beta-arrestin-GFP spot imaging, agonist mode; activation, % at 20 µM; hit rate 0.17% among 330,000;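 active means activation at or above 40% of the spot to cytoplasm intensity ratio, with at least 20 cells analyzed; inconclusive means wells under 20 cells, flagged as cytotoxic or low count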
Target sequence (P30989 whole entry, looked up): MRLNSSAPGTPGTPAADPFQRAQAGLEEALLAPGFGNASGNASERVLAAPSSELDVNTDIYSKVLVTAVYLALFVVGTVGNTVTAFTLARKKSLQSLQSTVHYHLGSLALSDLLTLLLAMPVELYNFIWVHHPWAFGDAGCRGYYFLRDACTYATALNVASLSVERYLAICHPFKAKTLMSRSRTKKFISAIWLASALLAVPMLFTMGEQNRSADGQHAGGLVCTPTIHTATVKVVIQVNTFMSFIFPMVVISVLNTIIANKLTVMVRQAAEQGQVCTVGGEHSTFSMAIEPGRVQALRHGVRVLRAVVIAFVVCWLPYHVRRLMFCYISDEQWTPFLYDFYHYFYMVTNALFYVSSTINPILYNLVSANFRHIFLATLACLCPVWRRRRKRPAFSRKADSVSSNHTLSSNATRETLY
MC4R antagonist: blocks human MC4R cAMP signaling; MC4R-expressing cells, MTII-stimulated cAMP, LANCE TR-FRET; AID 540295; hit rate 0.48% among 360,000; inhibition, % at 6.5 µM; P32245;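 active means inhibition above its plate's cutoff, the mean of tested wells on that plate plus 3 SD, cut at about 29% in these data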
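System: U2OS cells stably expressing human melanocortin 4 receptor (MC4R). Reagent: Melanotan II challenge after compound preincubation. Doses: 6.5 µM. Times: 30-min compound, 1-h challenge, 1-h detection, room temperature. Measured by: TR-FRET with Eu-cAMP and labeled anti-cAMP, 671 nm. Replicates: singlicate.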
Granule exo inh: lytic granule exocytosis inhibition | TALL-104 LAMP-1 surface exposure, flow cytometry; cells stimulated with thapsigargin and PMA | hit rate 0.66% among 360,000 | inhibition, % at 10 µM | AID 651702;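 active means inhibition above about 55%, limit read from the data; inconclusive means no clear call, values can overlap the other calls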
Bfl-1 A1 inh: inhibitors of the anti-apoptotic protein A1, read as caspase activation | caspase activation, % (no concentration beside the values) | AID 2462 | hit rate 0.066% among 330,000 | MEF A1-2A-BIM cells, Caspase-Glo 3/7 luminescence, 3 h; percent of clofoctol response, vehicle zero;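 active means over half of replicate activation scores above 10%, or exactly half above 10 with the replicate mean above 10; inconclusive means replicate mean below 10 yet half the replicates above 10; inactive means over half of replicates below 10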
sPLA2-III inh: Blocks human group III sPLA2 activity; Q9NZ20; AID 743126; hit rate 0.56% among 370,000; QFRET BODIPY PC-A2 liposome hydrolysis, fluorescence; inhibition, % at 12.2 µM;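 active means inhibition above mean plus 3 SD of compounds lying within the high and low control bounds, cut at about 19% in these data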
hGIII sPLA2 conf: human GIII-sPLA2 inhibition, confirmation | shares compounds with sPLA2-III inh | recombinant hGIII-sPLA2, BODIPY PC-A2 QFRET fluorescence | inhibition, % at 12.2 µM | hit rate 34% among 2,000 | AID 743280;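 active means mean inhibition across triplicates above the hit cutoff set in the earlier primary screen, cut at about 19% in these data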
535nm interf: optically interferes with 535nm fluorescence in sPLA2 counter-screen | shares compounds with sPLA2-III inh | BODIPY FL product fluorescence interference, QFRET | inhibition, % at 12.2 µM | hit rate 8.5% among 2,000;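 active means average inhibition above the solvent-only control mean plus 3 SD, cut at about 6% in these data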
BODIPY interf DR: interferes with 535nm fluorescence in dose response counter-screen; shares compounds with sPLA2-III inh; BODIPY FL product fluorescence interference, cell-free; IC50, µM; 240 tested, under 10 active;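 active means IC50 at or below 10 µM; inactive means IC50 above 10 µM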
Numbers stand for hits; 0 = inactive; ? = inconclusive; - = no result shown.

SMILES | MC4R ag barr | NTR1 agonist | MC4R antagonist | Granule exo inh | Bfl-1 A1 inh | sPLA2-III inh | hGIII sPLA2 conf | 535nm interf | others
Cc1ccc(-c2csc(N3CCN(c4cc5c(cc4Cl)nc(C(C)N)n5CCCO)CC3)n2)cc1 (stereo unspecified) | 0 | 0 | 0 | 0 | 0 | 23 | 20 | 0
Cc1ccc(NC(=S)N/N=C2/CCCCc3ccccc32)cc1 | 0 | 0 | 0 | 0 | 0 | 24 | 31 | 0 | BODIPY interf DR=0
Clc1ccc(CN2CCN(N=Cc3cccc(OCc4ccccc4)c3)CC2)cc1 | - | - | - | - | - | 0 | - | -
CCCCNC(=S)NNC(=O)c1nn(C)c(C)c1Cl | 0 | 0 | 0 | 0 | 0 | 23 | 21 | 0
CCn1c(-c2csc3ccccc23)n[nH]c1=S | 0 | 0 | 0 | 0 | 0 | 24 | 22 | 0
Fc1ccccc1-c1nc(N2CCCCC2)c2ccccc2n1 | 0 | 0 | 0 | 0 | 0 | 20.5 | 0 | 0
CC1CC(C)(C)NC(=S)N1CC(=O)NCc1ccc(Cl)cc1 (stereo unspecified) | 0 | 0 | 0 | 0 | 0 | 0 | - | -
C=CCn1c(=S)[nH]c2nc3c(cc2c1=O)CCCC3 | 0 | 0 | 0 | 0 | 0 | 23 | 0 | 0
O=S(=O)(NNc1nccc(C(F)(F)F)n1)c1cccc(Cl)c1Cl | 0 | 0 | 0 | 83 | 0 | 58 | 84 | 88
CCc1c(C(=O)C(C)O)c2n3c1CCC[C@@H]3CC2 (stereo partly specified) | - | - | - | - | - | 0 | - | -
O=C(/C=C/c1ccco1)NC(=S)NNC(=O)c1ccco1 | 0 | 0 | 0 | 0 | 0 | 30.6 | 0 | 0
CC(COc1cccc(Br)c1)CN1CCC(C(O)(c2ccccc2)c2ccccc2)CC1 (stereo unspecified) | - | - | - | - | - | 0 | - | -
CC(C)CNC(=O)CSc1nc(-c2cccs2)cc(C(F)(F)F)n1 | 0 | 0 | 0 | 0 | 0 | 0 | - | -
CCOC(=O)Cc1cc(=O)n2[nH]c(C(C)(C)C)cc2n1 | 0 | 0 | 0 | 0 | 0 | 0 | - | -
CC12CCC(C(=O)N(CSC(=S)N/N=C\c3ccccc3O)C1=O)C2(C)C (stereo unspecified) | 0 | 0 | 0 | 0 | 0 | 27.8 | 36.0 | 0
S=C(Nc1ccc(Cl)cc1)c1nc2ccccc2[nH]1 | 0 | 0 | 0 | 0 | 0 | 30 | 36 | 0 | BODIPY interf DR=0
Cc1cc(S(=O)(=O)N2CCOCC2)ccc1OCC(=O)Nc1ccc(F)cc1 | 0 | 0 | 0 | 0 | 0 | 0 | - | -
CC(C)CN1C(=O)C[C@]2(C(=O)N(C)c3ccc(NC(=O)C(F)(F)F)cc32)C1c1ccccc1 (stereo partly specified) | - | - | - | - | - | 0 | - | -
Cc1cc(C)n(-c2nc(NCCCN(C)C)c3c4c(sc3n2)CCCC4)n1 | 0 | 0 | 0 | 0 | 0 | 0 | - | -
Cc1cc(-c2n[nH]c(=S)n2N=Cc2ccc(OCc3ccccc3)cc2)n[nH]1 | - | - | - | - | - | 0 | - | -
NS(=O)(=O)c1ccc(Oc2ccc(S(N)(=O)=O)cc2)cc1 | 0 | 0 | 0 | 0 | 0 | 0 | - | -
COCCNC(=O)Cn1cc(/C=C(\C#N)C(=O)NC2CCCC2)c2ccccc21 | 0 | 0 | 0 | 0 | 0 | 0 | - | -
CCCCCCCC[n+]1cccc(C(=O)N(CC)CC)c1 | 0 | 0 | 0 | 0 | 0 | 0 | - | -
Cc1cc2nccc(-c3ccc(F)cc3)n2n1 | 0 | 0 | 0 | 0 | 0 | 0 | - | -
C[C@@H]1COc2cc(N3CCCC3)ccc2S(=O)(=O)N1C | - | - | - | - | - | 0 | - | -
SMILES | MC4R ag barr | NTR1 agonist | MC4R antagonist | Granule exo inh | Bfl-1 A1 inh | sPLA2-III inh | hGIII sPLA2 conf | 535nm interf | others
O=S(=O)(NNc1ccc(Cl)nn1)c1ccc(F)cc1 | 0 | 0 | 0 | 0 | 0 | 19 | 0 | 8.3
CC(=O)c1cc(CN2C(=O)CCC2=O)cs1 | 0 | 0 | 0 | 0 | 0 | 20 | 0 | 0
CC1CC(C)(C)NC(=S)N1CC(=O)NCc1ccccc1Cl (stereo unspecified) | 0 | 0 | 0 | 0 | 0 | 30 | 0 | 0
S=c1[nH]nc(-c2ccco2)n1/N=C/c1cccs1 | 0 | 0 | 0 | 0 | 0 | 20 | 23 | 0
O=P(Cc1ccccc1)(c1ccccc1)c1ccccc1 | 0 | 0 | 0 | 0 | 0 | 0 | - | -
CC(C)(C)OC(=O)C[C@H]1C/C=C\C[C@H](CC(=O)N(CCO)Cc2ccccc2)C(=O)N[C@@H](c2ccccc2)COC1=O | 0 | 0 | 0 | 0 | 0 | 0 | - | -
CN(C)N1C(N)=C(C#N)C(c2cccc([N+](=O)[O-])c2)C2=C1CC(C)(C)CC2=O (stereo unspecified) | 0 | 0 | 0 | 0 | - | 20 | 0 | 0
COc1ccc(Nc2nc3cc(-c4sccc4C)sc3c(=O)n2C)cc1OC | 0 | - | 0 | 0 | - | 0 | - | -
COc1ccc(C(=O)Nc2ccccc2-c2nnn(CC(N)=O)n2)cc1 | 0 | - | 0 | 0 | - | 0 | - | -
COCC(=O)N1CCN(C(=O)C(=O)c2cccc(C(F)(F)F)c2)CC1 | - | - | - | - | - | 23 | 0 | 0
CC(C)(C)NC(=O)Cn1c(=O)oc2cc(S(=O)(=O)N3CCc4ccccc43)ccc21 | 0 | 0 | 0 | 0 | 0 | 0 | - | -
CCC(C)(NC(=O)c1ccccc1)C(=O)O (stereo unspecified) | 0 | 0 | 0 | 0 | 0 | 23 | 0 | 0
CC(=O)Nc1cccc2ncccc12 | 0 | 0 | 0 | 0 | 0 | 23.9 | 0 | 0
O=c1cc(-c2ccccc2)cc(-c2ccccc2)n1O | 0 | 0 | 0 | 0 | 0 | 21 | 0 | 0
Cc1ccc(NC(=O)Cc2ccc(OC(F)F)cc2)c(S(=O)(=O)N2CCOCC2)c1 | - | - | - | - | - | 0 | - | -
CCCCNC(=O)c1c(N)[nH]c(C(=O)c2ccccc2)c1-c1ccccn1 | - | - | - | 0 | - | 19 | 0 | 0
COCCNC(=S)N(C)[C@H]1C[C@H]2c3[nH]c4c(-c5ccc6c(c5)OCO6)cccc4c3CCN2C(=O)[C@H]1[C@H](C)O | - | - | - | - | - | 0 | - | -
O=C(NNC(=S)Nc1ccc(Cl)cc1Cl)c1ccc(N2CCOCC2)c([N+](=O)[O-])c1 | 0 | 0 | 0 | 0 | 0 | 24 | 28 | 12
CC(C)Oc1ccc(CNC(=O)CCC(=O)N2CCSc3ccccc32)cc1 | 0 | 0 | 0 | 0 | 0 | 0 | - | -
Cc1csc(N(C(=O)Cc2ccccc2F)c2ccccc2)n1 | 0 | 0 | 0 | 0 | 0 | 20 | 0 | 0
Cc1ccc(CNC(=O)CSc2nc3[nH]ncc3c(=O)[nH]2)cc1 | 0 | 0 | 0 | 0 | 0 | 19 | 0 | 0
C=C(C)c1cccc(C(C)(C)NC(=O)NC2CCN(Cc3ccccc3)CC2)c1 | 0 | 0 | 0 | 0 | 0 | 0 | - | -
CC(NC(=O)/C(C#N)=C/c1ccco1)c1ccccc1 (stereo unspecified) | 0 | 0 | 0 | 0 | 0 | 20 | 0 | 0
CC(C)(C)c1cc(Cl)c(O)c(NC(=S)NC(=O)c2cccnc2)c1 | 0 | 0 | 0 | 0 | 0 | 25 | 23 | 0
CCOC(=O)CNC(=O)CSc1nc2cccnc2n1Cc1ccccc1 | 0 | 0 | 0 | 0 | 0 | 0 | - | -
CCOc1ccc(/C=C2/C(=N)N3OC(C)=CC3=NC2=O)cc1OC | 0 | 0 | 0 | 0 | 0 | 0 | - | -
COCCN(C(=O)c1csnn1)C(C(=O)NC1CCCC1)c1ccc(C)cc1 (stereo unspecified) | 0 | 0 | 0 | 0 | 0 | 0 | - | -
